Data as given in ChEMBL document CHEMBL1121966, “(2R*,3S*)-1-[125I]Iodo-2,3-bis(4-hydroxyphenyl)pentane ([125I]iodonorhexestrol) and (2R*,3S*)-1-[77Br]Bromo-2,3-bis(4-hydroxyphenyl)pentane ([77Br]bromonorhexestrol), two gamma-emitting estrogens that show receptor-mediated uptake by target tissues in vivo” (1982).

Columns and labels:
[1] = Solvolytic stability of compound was measured relative to p-hydroxyphenethyl bromide; format: functional, Rattus norvegicus
Rattus norvegicus [2] = organism: Rattus norvegicus; experiment: Percent injected dose per gram kidney at 1 hr; format: functional
Summary of the method: (§1)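 Immature (25-day, ca. 50 g) Sprague-Dawley female rats received an iv injection (jugular or tail vein) of HPLC-purified tracer in ethanol plus 0.9% NaCl/rat serum 1:1. Doses were 2 μCi [125I]iodo tracer (≤15 pmol), or 2 μCi [77Br]bromo tracer (≤1.25 pmol) with 2 μCi 16α-[125I]iodoestradiol. Animals were killed at 1 h; blood and tissues were weighed and γ-counted. Blocking: coinjected unlabeled estradiol, 9 μg (iodo) or 18 μg (bromo). Mean ± SD.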

Rattus norvegicus [3] = organism: Rattus norvegicus; experiment: Percent injected dose per gram kidney at 1 hr with unlabeled estradiol; format: functional; summary of the method: as §1
Rattus norvegicus [4] = organism: Rattus norvegicus; experiment: Percent injected dose per gram liver at 1 hr; format: functional
Summary of the method: (§2)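 Immature (25 day) female Sprague-Dawley rats (ca. 50 g) were dosed iv (jugular or tail vein) in ethanol plus 0.9% NaCl/rat serum (1:1). Doses were 2 μCi of [125I]iodonorhexestrol (≤15 pmol/dose), or 2 μCi each of [77Br]bromonorhexestrol (≤1.25 pmol/dose) and 16α-[125I]iodoestradiol (2 pmol/dose). Rats were killed at 1, 3 or 6 h; blood and tissues were weighed and γ-counted. Thyroid weight assumed 0.005 g/100 g body weight. Mean ± SD.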

Rattus norvegicus [5] = organism: Rattus norvegicus; experiment: Percent injected dose per gram liver at 1 hr with unlabeled estradiol; format: functional
Summary of the method: (§3)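 Same iv biodistribution in immature female rats, killed at 1 h, with unlabeled estradiol coinjected to block receptor uptake: 9 μg with [125I]iodonorhexestrol (3 rats), 18 μg with the [77Br]bromonorhexestrol/16α-[125I]iodoestradiol pair (5 rats). Tissue and blood radioactivity were counted as % injected dose/g and tissue-to-blood ratio.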

Rattus norvegicus [6] = organism: Rattus norvegicus; experiment: Percent injected dose per gram lung at 1 hr; format: functional; summary of the method: as §2
Rattus norvegicus [7] = organism: Rattus norvegicus; experiment: Percent injected dose per gram lung at 1 hr with unlabeled estradiol; format: functional; summary of the method: as §3
Rattus norvegicus [8] = organism: Rattus norvegicus; experiment: Percent injected dose per gram spleen at 1 hr; format: functional; summary of the method: as §2
Rattus norvegicus [9] = organism: Rattus norvegicus; experiment: Percent injected dose per gram spleen at 1 hr with unlabeled estradiol; format: functional; summary of the method: as §3
Rattus norvegicus [10] = organism: Rattus norvegicus; experiment: Percent injected dose per gram thyroid at 1 hr; format: functional, Thyroid gland; summary of the method: as §2
Rattus norvegicus [11] = organism: Rattus norvegicus; experiment: Percent injected dose per gram thyroid at 1 hr with unlabeled estradiol; format: functional, Thyroid gland; summary of the method: as §3
Rattus norvegicus [12] = organism: Rattus norvegicus; experiment: Percent injected dose per gram Uterus at 1 hr with unlabeled estradiol.; format: functional; summary of the method: as §1
Rattus norvegicus [13] = organism: Rattus norvegicus; experiment: Percent injected dose per gram blood at 1 hr; format: functional; summary of the method: as §1
Rattus norvegicus [14] = organism: Rattus norvegicus; experiment: Percent injected dose per gram blood at 1 hr with unlabeled estradiol; format: functional; summary of the method: as §1
Rattus norvegicus [15] = organism: Rattus norvegicus; experiment: Percent injected dose per gram esophagus at 1 hr; format: functional; summary of the method: as §1
Rattus norvegicus [16] = organism: Rattus norvegicus; experiment: Percent injected dose per gram esophagus at 1 hr with unlabeled estradiol; format: functional; summary of the method: as §1
Rattus norvegicus [17] = organism: Rattus norvegicus; experiment: Percent injected dose per gram Muscle at 1 hr with unlabeled estradiol; format: functional; summary of the method: as §1
Rattus norvegicus [18] = organism: Rattus norvegicus; experiment: Percent injected dose per gram Ovaries at 1 hr; format: functional; summary of the method: as §1
Rattus norvegicus [19] = organism: Rattus norvegicus; experiment: Percent injected dose per gram Ovaries at 1 hr with unlabeled estradiol; format: functional; summary of the method: as §1
Rattus norvegicus [20] = organism: Rattus norvegicus; experiment: Percent injected dose per gram Uterus at 1 hr; format: functional; summary of the method: as §1
[21] = Ovary/blood distribution ratio was determined in immature female rats at 1 hr; format: functional; summary of the method: as §1
[22] = Ovary/blood distribution ratio was determined in immature female rats at 1 hr with unlabeled estradiol; format: functional; summary of the method: as §1
[23] = Spleen/blood distribution ratio was determined immature female rats at 1 hr; format: functional; summary of the method: as §2
[24] = Esophagus/blood distribution ratio was determined in immature female rats at 1 hr with unlabeled estradiol; format: functional; summary of the method: as §1
[25] = Muscle/blood distribution ratio was determined immature female rats at 1 hr with unlabeled estradiol; format: functional; summary of the method: as §1
[26] = Liver/blood distribution ratio was determined in immature female rats at 1 hr; format: functional; summary of the method: as §1
[27] = Liver/blood distribution ratio was determined in immature female rats at 1 hr with unlabeled estradiol; format: functional; summary of the method: as §1
[28] = Lung/blood distribution ratio was determined in immature female rats at 1 hr; format: functional; summary of the method: as §1
[29] = Spleen/blood distribution ratio was determined in immature female rats at 1 hr with unlabeled estradiol; format: functional
[30] = Kidney/blood distribution ratio was determined in immature female rats at 1 hr; format: functional; summary of the method: as §1
[31] = Kidney/blood distribution ratio was determined in immature female rats at 1 hr with unlabeled estradiol; format: functional; summary of the method: as §1
[32] = Tissue/blood distribution ratio was measured in immature female rats at 1 hr; format: functional; summary of the method: as §2
[33] = Tissue/blood distribution ratio was measured in immature female rats at 1h, unlabeled estradiol (18 microg) coinjected; format: functional
Summary of the method: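 Immature female rats given iv [77Br]bromonorhexestrol with 16α-[125I]iodoestradiol (2 μCi each) plus 18 μg unlabeled estradiol coinjected; killed at 1 h. Tissue and blood were weighed and counted, and tissue-to-blood radioactivity ratios were computed; 5 animals, mean ± SD.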

[34] = Thyroid/blood distribution ratio was determined in immature female rats at 1 hr; format: functional; summary of the method: as §2
[35] = Thyroid/blood distribution ratio was determined in immature female rats at 1 hr with unlabeled estradiol; format: functional; summary of the method: as §3
[36] = Uterus/blood distribution ratio was measured in immature female rats at 1 hr; format: functional; summary of the method: as §2
[37] = Uterus/blood distribution of compound was measured in immature female rats at 1 hr with unlabeled estradiol; format: functional; summary of the method: as §3
Rattus norvegicus [38] = organism: Rattus norvegicus; experiment: Percent injected dose per gram Muscle at 1 hr; format: functional; summary of the method: as §1
[39] = Lung/blood distribution ratio was determined in immature female rats at 1 hr with unlabeled estradiol; format: functional; summary of the method: as §1
[40] = Esophagus/blood distribution ratio was determined in immature female rats at 1 hr; format: functional; summary of the method: as §1

Work on `CC[C@H](c1ccc(O)cc1)[C@@H](CI)c1ccc(O)cc1` yielded a 1/krel [1] of 0.71, an Injected dose (Rattus norvegicus [2]) of 1.8% and an Injected dose (Rattus norvegicus [3]) of 1.9%. For the same compound, the Injected dose (Rattus norvegicus [4]) was 2%, the Injected dose (Rattus norvegicus [5]) was 2.5% and the Injected dose (Rattus norvegicus [6]) was 1.4%. It also gave an Injected dose (Rattus norvegicus [7]) of 1.8%, an Injected dose (Rattus norvegicus [8]) of 1.2% and an Injected dose (Rattus norvegicus [9]) of 1.3%. It also gave an Injected dose (Rattus norvegicus [10]) of 619%, an Injected dose (Rattus norvegicus [11]) of 474.5% and an Injected dose (Rattus norvegicus [12]) of 4.9%. The Injected dose (Rattus norvegicus [13]) was 1.3%, the Injected dose (Rattus norvegicus [14]) was 1.5% and the Injected dose (Rattus norvegicus [15]) was 8.3%. It also gave an Injected dose (Rattus norvegicus [16]) of 5.4%, an Injected dose (Rattus norvegicus [17]) of 2.7% and an Injected dose (Rattus norvegicus [18]) of 4.8%. It also gave an Injected dose (Rattus norvegicus [19]) of 4.9%, an Injected dose (Rattus norvegicus [20]) of 15.7% and a Ratio [21] of 3.7. For the same compound, the Ratio [22] was 3.2, the Ratio [23] was 0.9 and the Ratio [24] was 3.6. The Ratio [25] was 1.9, the Ratio [26] was 1 and the Ratio [27] was 1.6. It also gave a Ratio [28] of 1.1, a Ratio [29] of 0.9 and a Ratio [30] of 1.4. It also gave a Ratio [31] of 1.2, a Ratio [32] of 1 and a Ratio [33] of 1. For the same compound, the Ratio [34] was 494.8, the Ratio [35] was 278.4 and the Ratio [36] was 11.3. The Ratio [37] was 3.3, the Injected dose (Rattus norvegicus [38]) was 1.6% and the Ratio [39] was 1.2. It also gave a Ratio [40] of 6.3.
